Assay outcomes from PubChem.
TRPC6 act: mouse TRPC6 channel activation | Q61143 | HEK293-TRPC6 membrane potential dye fluorescence; active compounds read high | B-score at 10 µM | 310,000 compounds, 0.13% hits | AID 2550;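 active = B-score of the integrated fluorescence ratio above library mean plus 3 SD, and starting fluorescence ratio within library mean plus 5 SD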;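 also: higher score means more depolarization so channel activation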
TRPC4 agonist: TRPC4 (mouse) channel activation; HEK293 TRPC4beta/mu-opioid, Fluo4 calcium fluorescence; active compounds read high; Q9QUQ5; AID 2237; 310,000 compounds, 0.49% hits; B-score at 10 µM;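 active = B-score above 5 SD of library B-scores, and initial fluorescence ratio not above library mean plus 5 SD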;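 also: positive B-score marks a calcium rise read as TRPC4 activation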
Target sequence (Q9QUQ5 whole entry, looked up): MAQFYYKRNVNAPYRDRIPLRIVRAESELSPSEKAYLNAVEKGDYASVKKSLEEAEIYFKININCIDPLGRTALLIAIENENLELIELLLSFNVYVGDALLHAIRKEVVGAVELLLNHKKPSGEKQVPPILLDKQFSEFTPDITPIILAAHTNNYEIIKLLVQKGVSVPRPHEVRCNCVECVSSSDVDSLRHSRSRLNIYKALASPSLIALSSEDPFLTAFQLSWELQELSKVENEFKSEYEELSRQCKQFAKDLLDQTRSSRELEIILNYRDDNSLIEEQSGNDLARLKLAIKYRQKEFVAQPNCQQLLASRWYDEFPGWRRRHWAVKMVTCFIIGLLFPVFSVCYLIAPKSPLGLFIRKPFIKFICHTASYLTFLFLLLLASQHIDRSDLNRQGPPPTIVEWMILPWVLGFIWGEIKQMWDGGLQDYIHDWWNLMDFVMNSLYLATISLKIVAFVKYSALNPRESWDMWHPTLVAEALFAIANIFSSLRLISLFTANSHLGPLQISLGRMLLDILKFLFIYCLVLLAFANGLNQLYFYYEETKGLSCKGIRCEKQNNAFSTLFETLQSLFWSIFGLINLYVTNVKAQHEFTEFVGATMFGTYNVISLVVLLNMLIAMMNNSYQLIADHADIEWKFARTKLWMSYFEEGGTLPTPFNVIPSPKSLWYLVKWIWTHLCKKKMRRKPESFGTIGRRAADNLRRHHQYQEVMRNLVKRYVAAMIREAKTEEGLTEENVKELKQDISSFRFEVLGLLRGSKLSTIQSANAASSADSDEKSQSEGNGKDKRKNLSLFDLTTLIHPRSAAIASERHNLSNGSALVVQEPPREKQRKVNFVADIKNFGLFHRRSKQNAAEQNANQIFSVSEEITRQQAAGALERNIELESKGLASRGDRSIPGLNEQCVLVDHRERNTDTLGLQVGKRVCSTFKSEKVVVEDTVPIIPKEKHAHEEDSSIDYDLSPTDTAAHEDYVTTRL
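system = HEK293 cells stably co-expressing mouse TRPC4beta and mu-opioid receptor | schedule = Fluo4 dye loading 45 min at room temperature, 110 s recording | measure = B-scored integrated calcium fluorescence ratio | signal = Fluo4 calcium-sensitive dye fluorescence, kinetic, 1 Hz baseline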
TRPC4 potent: allosteric potentiators of mouse TRPC4 channel | Q9QUQ5 | 310,000 compounds, 0.42% hits | HEK293 TRPC4beta/mu-opioid, DAMGO EC20, Fluo-4 Ca2+ flux; active compounds read high | B-score at 10 µM | AID 2227;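 active = B-score of calcium response area above 5 SD of library B-scores, with initial fluorescence ratio within 5 SD of library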;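 also: B-score of integrated fluorescence ratio over time as area under calcium response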
TRPC6 inh: blocks the mouse TRPC6 cation channel. Q61143. B-score at 10 µM. HEK293-TRPC6, membrane potential dye, ACh-evoked depolarization; active compounds read low. 310,000 compounds, 1.1% hits;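 active = B-score under library mean minus 3 SD, initial fluorescence not abnormally high, positive integrated signal ratio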;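 also: B-score derived from integrated fluorescence ratio over the kinetic read; more negative B-score means stronger inhibition of depolarization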
TRPC4 inh: inhibitors of mouse TRPC4 channel; Q9QUQ5; HEK293 TRPC4beta/mu-opioid, DAMGO-evoked Fluo4 calcium flux; active compounds read low; B-score at 10 µM; 300,000 compounds, 0.39% hits;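 active = B-score over 3 SD under the library average, no early fluorescence shift, positive overall ratio signal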
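material = TRPC4beta/mu-opioid receptor HEK293 cell line | probe or stimulus = sequential submaximal and maximal DAMGO stimulation | compound dosing = one concentration per compound | measured by = Fluo4 Ca2+ flux fluorescence | evaluation = integrated fluorescence ratio relative to baseline, converted to per-well B score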
TRPC4 spec 2: second check of whether TRPC6 inhibitors also affect mouse TRPC4; AID 2776; HEK293 TRPC4/MOR, membrane potential dye fluorescence; channel activated by saturating DAMGO dose; inhibition, % at 10 µM; 920 compounds, 42% hits; shares compounds with TRPC6 inh;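 active = compounds whose fluorescence signal differed from control wells by over 3 SD, either direction, in both duplicate plates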
TRPC4 spec: selectivity of TRPC6 inhibitors: effect on mouse TRPC4; shares compounds with TRPC6 inh; HEK293 TRPC4/mu-opioid, membrane potential fluorescence; activity change, negative = inhibition, % at 10 µM; 920 compounds, 61% hits; AID 2777;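 active = rise or fall in signal beyond 3 SD of buffer-only wells in both replicate plates, either sign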;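 also: integrated kinetic ratio of fluorescence range over baseline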
HEK293 MPD ctr 2-1: parental HEK293 nonspecific activity of TRPC6 inhibitors, second screen. shares compounds with TRPC6 inh. AID 2779. parental HEK293 membrane potential dye fluorescence; maximal acetylcholine challenge after compound addition. signal change vs control, % at 10 µM. 920 compounds, 31% hits;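 active = membrane potential signal moving either way by over 3 SD of the maximum-effect control, in both duplicate plates, meaning non-specific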
HEK293 MPD ctr-1: parental HEK293 nonspecific activity of TRPC6 inhibitors | parental HEK293 membrane potential dye fluorescence | shares compounds with TRPC6 inh | membrane potential signal change, % at 10 µM | 920 compounds, 60% hits | AID 2780;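 active = membrane potential signal shifting up or down by more than 3 SD of buffer-only wells, on both duplicate plates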
HEK293 MPD ctr-2: counter-screen for TRPC6 modulators: effect in parental HEK293 cells; 2,400 compounds, 51% hits; AID 488924; membrane potential dye fluorescence; membrane potential signal change, % at 10 µM; shares compounds with TRPC6 inh;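 active = membrane potential signal moves up or down beyond 5 SD from buffer-only wells, on both duplicate plates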
HEK293 MPD ctr 2-2: second counter-screen for TRPC6 modulators: effect in parental HEK293 cells; inhibition, % at 10 µM; membrane potential dye fluorescence; after compound, maximal acetylcholine stimulation; shares compounds with TRPC6 inh; 2,400 compounds, 14% hits;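 active = membrane potential signal drops by more than 5 SD from the mean control signal, in both duplicate plates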;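 also: plate controls were acetylcholine ECmax control wells for no effect and buffer only wells for full effect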
TRPC4 ctr mod: selectivity of TRPC6 modulators against mouse TRPC4; shares compounds with TRPC6 inh; HEK293 TRPC4/mu-opioid, membrane potential fluorescence; percent change from control (negative = decrease, positive = increase), % at 10 µM; 2,400 compounds, 69% hits; AID 488927;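 active = membrane potential signal moved up or down beyond 5 SD of buffer control wells, in both duplicate plates, actives on both sides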;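 also: plate controls were assay buffer wells for no effect and DAMGO maximal-effect wells for full effect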
TRPC4/MOR inh 2: second selectivity test of TRPC6 modulators against mouse TRPC4; HEK293 TRPC4/mu-opioid, membrane potential dye fluorescence; stimulated with maximal-effect DAMGO; AID 488928; shares compounds with TRPC6 inh; inhibition, % at 10 µM; 2,400 compounds, 55% hits;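 active = drop in membrane potential signal beyond 5 SD of the control wells in both duplicate plates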;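 also: TRPC4 counter screen for TRPC6 hits run under conditions tuned for TRPC6 not TRPC4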
TRPC6 inh conf: confirmation of mouse TRPC6 inhibitors; HEK293-TRPC6, membrane potential dye, ACh-evoked depolarization; shares compounds with TRPC6 inh; inhibition, % at 10 µM; AID 488960; 3,300 compounds, 43% hits;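 active = fluorescence ratio falls more than 5 SD below the full-stimulation control mean, in both duplicate runs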;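 also: integrated fluorescence ratio of peak minus minimum over baseline after agonist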
TRPC6 act conf: mouse TRPC6 activator confirmation. AID 488961. 2,800 compounds, 11% hits. activation, % at 10 µM. shares compounds with TRPC6 inh. HEK293-TRPC6 membrane potential dye fluorescence, FDSS;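 active = ratio signal rise beyond 5 SD above unstimulated control wells' mean, seen in both duplicate runs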;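 also: plate controls were buffer EC0 wells for no effect and acetylcholine ECmax response for full effect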
Active calls of the source: *; i = inactive; / = not tested or not shown; + = active, no number. Shown are actives, neighbours in structure and some others; about 2.3% of the full set was active somewhere.

SMILES	TRPC6 act	TRPC4 agonist	TRPC4 potent	TRPC6 inh	TRPC4 inh	HEK293 MPD ctr-2	HEK293 MPD ctr 2-2	TRPC4 ctr mod	TRPC4/MOR inh 2	TRPC6 inh conf	TRPC6 act conf	others
Cc1ccc(CNC(=O)c2cnc3ccccc3n2)cc1	i	i	i	i	i	/	/	/	/	/	/
C=C(C)Cn1c(=O)c2c(nc3n2CC(C)CN3Cc2ccccc2)n(C)c1=O (stereo not given)	i	i	i	i	i	/	/	/	/	/	/
N/C(Cc1nc(-c2ccc(Cl)cc2)cs1)=N/O	i	i	i	i	i	/	/	/	/	/	/
C=CCn1c(SCc2nc3ccccc3c(=O)[nH]2)nc2scc(C3CC3)c2c1=O	i	i	i	i	i	/	/	/	/	/	/
CCOC(CCNC(=O)c1cc2c(=O)[nH]c3ccccc3c2s1)OCC	i	i	i	i	i	/	/	/	/	/	/
COc1cc(/C=C(\C#N)C(=O)NCCc2ccccc2)cc(OC)c1O	14*	i	i	i	/	394%*	i	72%*	i	i	68%*
Nc1nc(Cl)cc(N2CCC(c3cc(-c4ccc(Cl)cc4)n[nH]3)CC2)n1	i	i	i	i	i	/	/	/	/	/	/
Cc1cc(CSC(=N)N)c(CSC(=N)N)cc1C	i	130*	i	-6.8*	i	-264%*	58%*	-36%*	i	47%*	i
Cn1ccnc1C1CCCCN1Cc1nc(Cc2cccc(C(F)(F)F)c2)no1 (stereo not given)	i	i	i	-5.3*	i	136%*	i	32%*	27%*	i	/
CSc1nc(SCC(=O)NCC2CCCO2)c2c3c(sc2n1)CN(C)CC3 (stereo not given)	i	i	i	-5*	i	-134%*	i	-28%*	i	i	i
CCCC(=O)NC(c1ccc(C(C)C)cc1)c1ccc2cccnc2c1O (stereo not given)	i	i	i	-6.4*	i	i	i	i	i	i	i
CN(C1=C(NC(=O)c2ccc(Cl)cc2)C(=O)c2ccccc2C1=O)c1ccccc1	i	i	i	-5.1*	i	-100%*	i	-32%*	65%*	i	i
CCC(C)(C)NC(=O)C(c1ccc(F)cc1)N(Cc1ccccc1)C(=O)c1cnccn1 (stereo not given)	i	i	i	i	i	/	/	/	/	/	/
O=C1/C(=C/c2ccc(F)c(F)c2)CSc2sccc21	i	i	i	i	i	/	/	/	/	/	/
CCOc1ccc(S(=O)(=O)NCCCl)cc1	i	i	i	i	i	/	/	/	/	/	/
Cc1cc(Cl)c(OCCCN(C)C)c(Br)c1	i	i	i	i	i	/	/	/	/	/	/
O=C(NN=C1CCCC1)c1ccccc1[N+](=O)[O-]	i	i	i	-5.6*	i	i	i	8.0%*	i	i	i
O=C(CCl)Nc1ccc(N2CCCCCC2)cc1	i	i	i	i	i	/	/	/	/	/	/
C=C(C)CC1(NC(C)c2ccccc2)CCCCC1 (stereo not given)	i	i	i	-5.1*	i	i	i	24%*	i	i	i
COc1ccccc1/C=C/C=C1N=C(/C=C/c2ccc(Cl)cc2)OC/1=O	i	i	i	-5.9*	i	554%*	i	32%*	i	i	/
COC(=O)N1CCN(c2ccc(C)c(C)c2)CC1	i	i	i	i	i	/	/	/	/	/	/
CCc1nnc(NC(=O)CSC(=S)N2CCOCC2)s1	i	i	i	-6.9*	i	i	i	i	i	i	i
COc1ccc(-c2csc(NC(=O)CCCc3nc4ccccc4c(=O)[nH]3)n2)cc1OC	i	i	i	-5.2*	i	i	i	14%*	i	i	/
Cc1c(Cl)cccc1S(=O)(=O)Nc1ccnn1C	i	i	i	i	i	/	/	/	/	/	/
CC1(C)CC(=O)C2=C(C1)OC1OC(=O)CC21C (stereo not given)	i	i	i	i	i	/	/	/	/	/	/
SMILES	TRPC6 act	TRPC4 agonist	TRPC4 potent	TRPC6 inh	TRPC4 inh	HEK293 MPD ctr-2	HEK293 MPD ctr 2-2	TRPC4 ctr mod	TRPC4/MOR inh 2	TRPC6 inh conf	TRPC6 act conf	others
Cc1cc(N2CCC(C)CC2)nc(-c2ccccc2O)n1	i	i	i	i	i	/	/	/	/	/	/
O=C(CSc1nc(Nc2ccccc2)nc(N2CCOCC2)n1)NC1CCCCC1	i	i	i	i	i	/	/	/	/	/	/
CC1CC(C)CN(S(=O)(=O)c2cccc3nsnc23)C1 (stereo not given)	i	i	i	i	i	/	/	/	/	/	/
Cc1ccc(C(C(=O)NC2CCCCC2)N(Cc2ccco2)C(=O)Cn2cnc3ccccc32)cc1 (stereo not given)	17*	i	i	i	i	i	i	122%*	i	i	30%*
COc1ccc(C(=O)NCc2nnc(SCC(=O)N3CCCc4ccccc43)o2)cc1OC	i	i	i	i	i	/	/	/	/	/	/
Cc1cccn2c(=O)c(C(=O)NCCCN3CC(C)CC(C)C3)c(O)nc12 (stereo not given)	i	73*	i	-5.1*	i	-140%*	i	i	i	i	i
CC1(C)Cc2nc3oc4c(=O)n(CC(=O)Nc5ccc(Cl)cc5)cnc4c3cc2CO1	i	i	i	-8.3*	i	/	/	/	/	i	i	TRPC4 spec 2=i;TRPC4 spec=i;HEK293 MPD ctr 2-1=i;HEK293 MPD ctr-1=i
